Experimental data taken from ChEMBL document CHEMBL5705901, “Exploiting selective BCL-2 family inhibitors to dissect cell survival dependencies and define improved strategies for cancer therapy” (Sci Transl Med, 2015).
Blank lines part the entries; values can stand above or below the compound they belong to. The source made the active and inactive calls. The rule behind the calls is not given here.

How the values were obtained:
MDA-MB-231 [1] = experiment: Antitumor activity against LC3 positive human MDA-MB-231 cells xenografted in SCID mouse assessed as maximum tumor growth inhibition at 25 mg/kg, po administered daily for 14 days relative to control; format: functional; details: MDA-MB-231, 336 h, time 14 day, read-out: TGI
Method in brief: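 MDA-MB-231 LC3 metastatic breast cancer xenograft, 10 mice per group, with a vehicle control. Dosing: oral agent 25 mg/kg daily for 14 days; docetaxel 7.5 mg/kg iv once; combination gives both regimens. Mean tumor volumes tracked. TGImax = 100(1 − Tv/Cv) from mean treated vs control volumes. TGD = 100(T/C − 1) from median times to reach 1 cm3.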

EBC-1 = experiment: Synergistic antitumor activity against human EBC-1 cells xenografted in po dosed SCID-bg mouse assessed as maximum tumor growth inhibition in presence of docetaxel relative to control; format: functional
Method in brief: (§1)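 Xenografts dosed with oral inhibitor plus intravenous docetaxel. TGImax = 100(1 − Tv/Cv), from mean treated and control tumor volumes; TGD = 100(T/C − 1), from median times to reach 1 cm3. Group size 5 mice (NCI-H747, A549-FP3, EBC-1, OVCAR-5), 8 (NCI-H358), 10 (NCI-H1650).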

[2] = molecular target: Apoptosis regulator Bcl-2 (Homo sapiens, UniProt P10415); experiment: Binding affinity to Bcl-2 (unknown origin) assessed as dissociation constant incubated for 1 hrs by TR-FRET assay
Sequence of Apoptosis regulator Bcl-2 (P10415 whole entry): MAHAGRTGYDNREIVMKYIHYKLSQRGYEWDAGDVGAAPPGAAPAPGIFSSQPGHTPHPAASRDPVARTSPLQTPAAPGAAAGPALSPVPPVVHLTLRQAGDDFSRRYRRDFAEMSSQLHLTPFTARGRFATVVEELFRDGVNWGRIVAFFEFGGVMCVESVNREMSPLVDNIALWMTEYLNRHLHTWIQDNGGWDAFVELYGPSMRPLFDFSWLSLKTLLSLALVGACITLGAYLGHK

MOLT-4 = experiment: Induction of apoptosis in human MOLT-4 cells assessed as caspase-3/7 activation at 1 to 667 nM incubated for 4 hrs; format: functional, cell-based; details: dose 1-667 nM
Method in brief: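 Molt-4 cells were incubated with increasing concentrations for 4 h, and caspase-3/7 activation was measured. Values are the mean of triplicate experiments ± SD.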

[3] = Toxicity in Sprague-Dawley rat assessed as inhibition of granulopoiesis by measuring reduction in neutrophil count at 7 mg/kg, po administered daily for 5 days measured on day 6 by microscopic analysis relative to control; format: organism-based; details: in vivo, 144 h, time 6 day
Method in brief: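 Male Sprague-Dawley rats, n = 10 per group: docetaxel 5 mg/kg i.v. once, or oral inhibitor daily for 5 days (30, 50 or 7 mg/kg depending on agent), alone or combined with docetaxel, against vehicles. Total neutrophil and platelet counts in blood collected on day 6; Tukey-Kramer test versus vehicle.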

NCI-H747 = experiment: Synergistic antitumor activity against human NCI-H747 cells xenografted in po dosed SCID-bg mouse assessed as maximum tumor growth inhibition in presence of docetaxel relative to control; format: functional; method in brief: as §1
[4] = Antiproliferative activity against human HNT-34 assessed as reduction in cell viability incubated for 48 hrs by CellTiter-Glo cell vaibility assay; format: functional, cell-based; details: HNT-34, 48 h
Method in brief: (§2)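 Tumour cell lines (SCLC panel and AML panel) exposed to increasing concentrations for 48 hours, then cell viability measured. Cell-killing EC50 taken from the concentration-response.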

SK-MES-1 = experiment: Synergistic antiproliferative activity against human SK-MES-1 cells assessed as reduction in cell viability by measuring bliss sum score incubated for 72 hrs in presence of docetaxel by CellTiter-Glo cell vaibility assay; format: functional
SET-2 = experiment: Antiproliferative activity against human SET2 harboring JAK2 V617F mutant assessed as reduction in cell viability incubated for 48 hrs by CellTiter-Glo cell vaibility assay; format: functional, cell-based; details: SET-2, 48 h; method in brief: as §2
[5] = Antiproliferative activity against human UKE-1 harboring JAK2 V617F mutant assessed as reduction in cell viability incubated for 48 hrs by CellTiter-Glo cell vaibility assay; format: functional, cell-based; details: UKE1, 48 h; method in brief: as §2
MV4-11 = experiment: Antiproliferative activity against human MV4-11 assessed as reduction in cell viability incubated for 48 hrs by CellTiter-Glo cell vaibility assay; format: functional, cell-based; details: MV4-11, 48 h; method in brief: as §2
[6] = Antiproliferative activity against human MOLM16 assessed as reduction in cell viability incubated for 48 hrs by CellTiter-Glo cell vaibility assay; format: functional, cell-based, MOLM-16; details: MOLM16, 48 h; method in brief: as §2
GDM-1 = experiment: Antiproliferative activity against human GDM-1 assessed as reduction in cell viability incubated for 48 hrs by CellTiter-Glo cell vaibility assay; format: functional, cell-based; details: GDM-1, 48 h; method in brief: as §2
HL-60 = experiment: Antiproliferative activity against human HL-60 assessed as reduction in cell viability incubated for 48 hrs by CellTiter-Glo cell vaibility assay; format: functional, cell-based; details: HL-60, 48 h; method in brief: as §2
NCI-H69 = experiment: Antiproliferative activity against human NCI-H69 assessed as reduction in cell viability incubated for 48 hrs by CellTiter-Glo cell vaibility assay; format: functional, cell-based; details: NCI-H69, 48 h; method in brief: as §2
MDA-MB-231 [7] = experiment: Synergistic antiproliferative activity against human MDA-MB-231 cells assessed as reduction in cell viability by measuring bliss sum score incubated for 72 hrs in presence of docetaxel by CellTiter-Glo cell vaibility assay; format: functional
[8] = Inhibition of granulocyte colony formation in human bone marrow cells at 0.1 to 20 uM incubated for 14 to 16 days by light microscopic analysis; format: toxicity, cell-based; details: bone marrow cell, dose lower 0.1 µM, time lower 14 day, dose upper 20 µM, time upper 16 day
Method in brief: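 Isolated human bone marrow cells cultured in semisolid medium with increasing inhibitor concentrations; granulocyte (neutrophil) colonies counted by light microscopy after 15–16 days; triplicate means with SD; Student's t test versus solvent control.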

EOL1 = experiment: Antiproliferative activity against human EOL1 assessed as reduction in cell viability incubated for 48 hrs by CellTiter-Glo cell vaibility assay; format: functional, cell-based; details: EOL1, 48 h; method in brief: as §2
MEF = experiment: Cytotoxicity against Mcl-1 knockout MEF cells assessed as reduction in cell viability incubated for 48 hrs by CellTiter-Glo cell vaibility assay; format: toxicity, cell-based; details: mouse
NCI-H146 = experiment: Induction of apoptosis in Bcl-xl dependent human NCI-H146 cells assessed as caspase 3/7 activation at 1 to 667 nM incubated for 4 hrs by immunoblot analysis; format: functional, cell-based; details: dose 1-667 nM
Method in brief: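 NCI-H146 cells were incubated with increasing concentrations for 4 h, and caspase-3/7 activation was measured. Values are the mean of triplicate experiments ± SD.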

DMS-79 = experiment: Antiproliferative activity against human DMS 79 assessed as reduction in cell viability incubated for 48 hrs by CellTiter-Glo cell vaibility assay; format: functional, cell-based; details: DMS-79, 48 h; method in brief: as §2
ZR-75-1 = experiment: Induction of apoptosis in human ZR-75-1 cells assessed as accumulation of cells with sub-G0-G1 DNA content at 1 uM incubated for 48 hrs in presence of docetaxel by flow cytometric analysis; format: functional, cell-based
HCC1500 = experiment: Induction of apoptosis in human HCC1500 cells assessed as accumulation of cells with sub-G0-G1 DNA content at 1 uM incubated for 48 hrs in presence of docetaxel by flow cytometric analysis; format: functional, cell-based
HCC38 = experiment: Induction of apoptosis in human HCC38 cells assessed as accumulation of cells with sub-G0-G1 DNA content at 1 uM incubated for 48 hrs in presence of docetaxel by flow cytometric analysis; format: functional, cell-based
MDA-MB-468 = experiment: Induction of apoptosis in human MDA-MB-468 cells assessed as accumulation of cells with sub-G0-G1 DNA content at 1 uM incubated for 48 hrs in presence of docetaxel by flow cytometric analysis; format: functional, cell-based
MDA-MB-361 = experiment: Induction of apoptosis in human MDA-MB-361 cells assessed as accumulation of cells with sub-G0-G1 DNA content at 1 uM incubated for 48 hrs in presence of docetaxel by flow cytometric analysis; format: functional, cell-based

SMILES: Cc1c(-c2ccc(N3CCc4cccc(C(=O)Nc5nc6ccccc6s5)c4C3)nc2C(=O)O)cnn1CC12CC3CC(CC(C3)C1)C2
- inhibition in vivo at 25 mg/kg (MDA-MB-231 [1]): 55%
- TGI (EBC-1): 88%
- Ki [2]: 6 nM
- Activity (MOLT-4): Active
- Activity [3]: Non-Toxic
- TGI (NCI-H747): 84%

SMILES: CN(C)CC#Cc1ccc(OCCCc2sc(N3CCc4cccc(C(=O)Nc5nc6ccccc6s5)c4C3)nc2C(=O)O)c(F)c1 [A-1155463]
- EC50 [4]: 680 nM
- Activity_index (SK-MES-1): 152
- EC50 (SET-2): 80 nM
- EC50 [5]: 490 nM
- EC50 (MV4-11): > 5000 nM
- EC50 [6]: > 5000 nM
- EC50 (GDM-1): 1170 nM
- EC50 (HL-60): > 5000 nM
- EC50 (NCI-H69): 3200 nM
- Activity_index (MDA-MB-231 [7]): 277
- Activity [8]: Non-Toxic
- EC50 (EOL1): 2250 nM
- Activity (MEF): Toxic
- Activity (NCI-H146): Active
- EC50 (DMS-79): 1440 nM

- EC50 (MV4-11): 40 nM
- EC50 (HL-60): 40 nM
- EC50 (NCI-H69): 180 nM
SMILES: CC1(C)CCC(c2ccc(Cl)cc2)=C(CN2CCN(c3ccc(C(=O)NS(=O)(=O)c4ccc(N[C@H](CCN5CCOCC5)CSc5ccccc5)c(S(=O)(=O)C(F)(F)F)c4)cc3)CC2)C1 [NAVITOCLAX]
- EC50 [4]: 30 nM
- Activity (ZR-75-1): Active
- Activity (HCC1500): Active
- EC50 (SET-2): 60 nM
- EC50 [5]: 50 nM
- Activity (HCC38): Active
- Activity (MDA-MB-468): Active
- EC50 [6]: 120 nM
- Activity (MDA-MB-361): Active
- EC50 (GDM-1): 11 nM
- Activity [8]: Toxic
- EC50 (EOL1): 11 nM
- EC50 (DMS-79): 440 nM
